In general, inhibition refers to the drop in the measured response relative to a control, in per cent.

The nature of experiment [1]: inhibitors of TNFa-induced NFkB p65 translocation, primary screen, imaging, HUVEC, MLSMR starter and 10KST1 sets (AID 438;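 active = inhibition above 20% together with a positive visual image hit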;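 also: compound added about 3h40 before a 20 min TNFalpha stimulation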;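 as to inhibition: signal is the nuclear over cytoplasmic p65 intensity ratio per well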). As to conditions: HUVEC TNFa-induced p65 nuclear translocation; cell count: measured here: nuclei count (cytotoxicity indicator), at 2.08 µM; inhibition: at 2 µM, stronger effect = higher value, 0% TNFa-plus-vehicle, 100% no-TNFa wells.
A short description of experiment [2]: inhibitors of mutant huntingtin aggregation, primary screen, imaging, exon1htt(103Q)mCFP cells, high-content imaging (AID 483;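 active = visual image review flags a hit and inhibition of aggregation exceeds 20%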;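 also: compound exposure lasted 3 days before fixation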;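 as to nuclei count: percent of the per-plate median nuclei count of sample wells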). As to conditions: exon1htt(103Q)mCFP cell line, aggregate imaging, at 2 µM; inhibition of aggregation: stronger effect = higher value; nuclei count: measured here: cell count, toxicity.
Experiment [3] can be described thus: inhibitors of E-selectin induction by TNFa, primary screen, imaging, HUVEC, immunofluorescence, MLSMR starter and 10KST1 sets (AID 487;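 active = visually confirmed hit in the image check and inhibition above 20%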;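 as to inhibition: signal is fraction of cell area covered by stained E-selectin grains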;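 as to nuclei count: 100% = median nuclei count of all wells on the same plate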). The note with it: HUVEC TNFalpha-induced E-selectin immunofluorescence imaging, at 2 µM; inhibition: stronger effect = higher value; nuclei count: measured here: cell number, toxicity.
Experiment [4] concerns the target Voltage-gated potassium channel subunit beta-2 (Rattus norvegicus) (UniProt P62483). In words: KvBeta enzyme negative modulators, primary screen, biochemical, NADPH fluorescence (AID 622;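 active = fluorescence slope higher than the sample average by over 3 SD, cut at about -0.22 in these data, passing the limit was not always enough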;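 also: slope of raw intensity against log time taken from 70 to 1610 s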). The note with it: recombinant KvBeta, 4-cyanobenzaldehyde reduction, at 10 µM, stronger effect = higher value.
Experiment [5] has the same target. The experiment in a line: KvBeta positive modulators, primary screen, biochemical, NADPH fluorescence (AID 623;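 active = NADPH fluorescence slope more negative than the mean of all samples by about 3 SD, 99.7% confidence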;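 also: fluorescence intensity change per second fitted from 20 to 320 s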). The note with it: Recombinant KvBeta, NADPH fluorescence decrease slope, 10 min; at 10 µM; stronger effect = lower value.
Experiment [6] deals with Muscarinic acetylcholine receptor M4 (Homo sapiens) (UniProt P08173). In words: compounds altering M4/GIRK thallium flux, either direction, primary screen, M4 allosteric agonist project, cell-based, HEK293 M4/GIRK, BTC-AM (AID 625).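 Also: thallium influx through GIRK channels coupled to M4 in HEK293 cells with BTC-AM dye.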 As to conditions: at 10 µM, actives lie on both sides. The procedure, abridged:
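Assay system: HEK293 cells with M4 receptor and GIRK channels / Controls: carbachol and DMSO controls / Schedule: 1 h dye loading, 2 min kinetic read / Technique: kinetic fluorescence with BTC-AM dye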

The nature of experiment [7]: inhibitors of Sendai virus-induced IRF3 signaling, primary screen, TLR/RLR signaling modifier project, cell-based, Sendai virus stimulus, luciferase, 10K MLSCN set (AID 602276;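 active = inhibition at or above 50% at 10 µM; inactive = inhibition below 50%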;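 also: firefly luciferase from ISG56 promoter only with Renilla not read in this screen; 0% = Sendai virus plus DMSO and 100% = medium plus DMSO without virus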). As to conditions: HEK293 RL24 IRF3 luciferase reporter, at 10 µM, stronger effect = higher value. A general note: In a reporter assay the amount or activity of a reporter protein is the signal.
The nature of experiment [8]: inhibitors of poly I:C-induced TLR3 signaling, primary screen, cell-based, poly I:C stimulus, luciferase, 10K MLSCN set (AID 602277;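 active = inhibition of the reporter signal at or above 50%; inactive = inhibition below 50%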). As to conditions: HEK293-TLR3 RL24 IRF3 luciferase reporter, at 10 µM, stronger effect = higher value.

The source made the active and inactive calls.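 The calls were made as follows, unless noted: active = fluorescence slope after compound addition differing from the mean of all tested samples at 99.7% confidence, mostly higher but some lower; inactive = the rest.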 Where a SMILES comes first, the peptide text is derived from it. The star is where a group is joined. Boc = CC(C)(C)OC(=O)*

Sequence of Muscarinic acetylcholine receptor M4 (Homo sapiens) (P08173 whole entry, looked up): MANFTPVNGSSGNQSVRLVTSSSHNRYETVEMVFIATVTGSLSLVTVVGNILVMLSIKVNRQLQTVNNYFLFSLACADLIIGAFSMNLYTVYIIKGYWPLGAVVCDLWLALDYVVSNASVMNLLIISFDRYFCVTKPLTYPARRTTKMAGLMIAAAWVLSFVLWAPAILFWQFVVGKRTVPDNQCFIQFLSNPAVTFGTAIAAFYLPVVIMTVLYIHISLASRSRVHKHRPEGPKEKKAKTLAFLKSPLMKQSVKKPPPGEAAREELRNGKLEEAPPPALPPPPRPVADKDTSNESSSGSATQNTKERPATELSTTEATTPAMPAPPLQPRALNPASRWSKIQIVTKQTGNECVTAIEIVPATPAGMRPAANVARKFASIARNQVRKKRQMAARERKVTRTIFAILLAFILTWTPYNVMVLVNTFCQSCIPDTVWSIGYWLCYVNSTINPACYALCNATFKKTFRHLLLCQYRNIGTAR
Sequence of Voltage-gated potassium channel subunit beta-2 (Rattus norvegicus) (P62483 whole entry, looked up): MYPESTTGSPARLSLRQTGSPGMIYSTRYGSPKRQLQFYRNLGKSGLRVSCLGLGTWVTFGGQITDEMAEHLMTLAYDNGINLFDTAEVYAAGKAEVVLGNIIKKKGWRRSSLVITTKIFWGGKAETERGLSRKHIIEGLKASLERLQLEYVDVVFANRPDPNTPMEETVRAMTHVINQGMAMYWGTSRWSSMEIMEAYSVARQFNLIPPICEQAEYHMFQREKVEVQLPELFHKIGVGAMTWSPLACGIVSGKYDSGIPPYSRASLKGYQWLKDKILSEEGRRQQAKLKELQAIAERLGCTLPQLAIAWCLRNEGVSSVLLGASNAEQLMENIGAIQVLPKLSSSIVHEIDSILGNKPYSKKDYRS

For `CCc1nc2c(cnn2-c2ccc(Cl)cc2)c(=O)n1-c1ccc2c(c1)OCCO2`, the cell count in experiment [1] amounted to 706. Moreover, the inhibition in experiment [1] was -7.7% (inactive); in experiment [3], -49.7% (inactive); in experiment [7] it was 3.09% (inactive); in experiment [8], -2.86% (inactive). In addition, the inhibition of aggregation in experiment [2] is -5.1% (inactive). Besides, the nuclei count in experiment [2] amounted to 120%; in experiment [3] it was 122%. Also, the fluorescence slope in experiment [4] is -0.543 (inactive); in experiment [6], 0.00631 (inactive). Also, the NADPH fluorescence slope in experiment [5] was -1.7e-05 (inactive).

With `COC(=O)CN1C(=O)C2(C(C#N)=C(N)Oc3c2c(C)nn3-c2ccccc2)c2ccccc21` (centres undefined), in experiment [1], the cell count is 668. Besides, the inhibition in experiment [1] was -24.1% (inactive); in experiment [3], 18.6% (inactive); in experiment [7], 16.1% (inactive); in experiment [8], 19.7% (inactive). In addition, the inhibition of aggregation in experiment [2] was 5% (inactive). Further, the nuclei count in experiment [2] and in experiment [3] was 97.4% each time. The fluorescence slope in experiment [4] is -0.475 (inactive); in experiment [6] it was 0.0047 (inactive). For the same molecule, the NADPH fluorescence slope in experiment [5] was -6.6e-05 (inactive).

On to `Cc1cc(O)c(NC(=O)c2ccc(Br)o2)cc1C`, for which, in experiment [1], the cell count worked out at 394. Moreover, the inhibition in experiment [1] is 5.5% (inactive); in experiment [3], -6.8% (inactive); in experiment [7] it was 8.6% (inactive); in experiment [8], -53.5% (inactive). The inhibition of aggregation in experiment [2] was -12.4% (inactive). The nuclei count in experiment [2] was 103%; in experiment [3], 116%. The fluorescence slope in experiment [4] is -0.299 (inactive); in experiment [6], 0.00583 (inactive). Moreover, the NADPH fluorescence slope in experiment [5] was -6.1e-05 (inactive).

As to `CC(C)CC(NC(=O)OC(C)(C)C)C(=O)NC(C(=O)NC(C)C(N)=O)C(C)C` (stereo not drawn) (Boc-Leu-Val-Ala-NH2; configuration not given here), the cell count in experiment [1] turned out to be 342. The inhibition was 4.6% (inactive) in experiment [1], -20.6% (inactive) in experiment [3], -9.68% (inactive) in experiment [7] and 17.1% (inactive) in experiment [8]. Besides, the inhibition of aggregation in experiment [2] was 4.4% (inactive). Also, the nuclei count in experiment [2] is 116%; in experiment [3] it was 117%. For the same molecule, the fluorescence slope in experiment [4] is -0.573 (inactive); in experiment [6], 0.00562 (inactive). Moreover, in experiment [5], the NADPH fluorescence slope is -1.3e-05 (inactive).

Turning to `Cn1c(CN2CCOCC2)nc2cc(NC(=O)c3ccccc3Cl)ccc21`, the cell count in experiment [1] is 463. In addition, the inhibition in experiment [1] is 7.9% (inactive); in experiment [3] it was -19.9% (inactive); in experiment [7] it was 8.55% (inactive); in experiment [8], 2.36% (inactive). In experiment [2], the inhibition of aggregation is -4.3% (inactive). Further, the nuclei count in experiment [2] worked out at 102%; in experiment [3], 113%. For the same molecule, the values for the fluorescence slope in experiment [4] and in experiment [6] were -0.588 (inactive) and 0.00633 (inactive), respectively. The NADPH fluorescence slope in experiment [5] was -2.3e-05 (inactive).

Consider `COc1cccc(CC(NC(C)=O)C(=O)NC2CCN(c3c4c(nc5ncnn35)CCC4)CC2)c1` (centres undefined), for which the cell count in experiment [1] amounted to 767. The inhibition in experiment [1] is -6.8% (inactive); in experiment [3] it was -37.8% (inactive); in experiment [7] it was 17.1% (inactive); in experiment [8] it was 22.9% (inactive). In addition, in experiment [2], the inhibition of aggregation is -4.2% (inactive). The nuclei count stood at 114% in experiment [2] and 140% in experiment [3]. Moreover, the values for the fluorescence slope in experiment [4] and in experiment [6] were -0.464 (inactive) and 0.00506 (inactive), respectively. For the same molecule, the NADPH fluorescence slope in experiment [5] is -5.8e-05 (inactive).

Take `CCn1c2ccccc2c2cc(NC(=O)Cc3ccc(S(=O)(=O)N4CCOCC4)s3)ccc21`: the cell count in experiment [1] was 343. Also, the inhibition in experiment [1] was -0.2% (inactive); in experiment [3], -10.9% (inactive); in experiment [7] it was 25.9% (inactive); in experiment [8] it was 26.4% (inactive). In experiment [2], the inhibition of aggregation was 29.4% (inactive). The results for the nuclei count in experiment [2] and in experiment [3] were 115% and 109%, respectively. The fluorescence slope in experiment [4] was -0.502 (inactive); in experiment [6], 0.00333 (inactive). In addition, the NADPH fluorescence slope in experiment [5] was 1e-05 (inactive).

As to `COc1ccccc1-c1cc(C(=O)NCCCn2ccnc2)no1`, the cell count in experiment [1] came out at 459. The inhibition was -15.2% (inactive) in experiment [1], 49.5% (inactive) in experiment [3], 5.02% (inactive) in experiment [7] and 36% (inactive) in experiment [8]. For the same molecule, the inhibition of aggregation in experiment [2] was -15.7% (inactive). Moreover, the nuclei count was found to be 106% in experiment [2] and 90% in experiment [3]. Also, the fluorescence slope in experiment [4] was -0.291 (inactive); in experiment [6], 0.00777 (inactive). Moreover, the NADPH fluorescence slope in experiment [5] was -2.7e-05 (inactive).

As for `COc1cccc(N2CCN(Cc3nc(N)nc(Nc4ccccc4OC)n3)CC2)c1`, the cell count in experiment [1] amounted to 495. Also, the inhibition in experiment [1] is 2.9% (inactive); in experiment [3], 2.5% (inactive); in experiment [7], 19% (inactive); in experiment [8], 17.2% (inactive). The inhibition of aggregation in experiment [2] is -8.8% (inactive). Also, the nuclei count in experiment [2] is 97.2%; in experiment [3] it was 104%. Further, the results for the fluorescence slope in experiment [4] and in experiment [6] were -0.562 (inactive) and 0.00593 (inactive), respectively. For the same molecule, the NADPH fluorescence slope in experiment [5] is -3.3e-05 (inactive).

Regarding `CC1(C)Cc2noc(N)c2C(C)(C)N1OC(=O)c1cccs1`, in experiment [1], the cell count was found to be 379. Further, the inhibition in experiment [1] was 0% (inactive); in experiment [3], -80.4% (inactive); in experiment [7], 4.03% (inactive); in experiment [8], 12.6% (inactive). Further, in experiment [2], the inhibition of aggregation is 5.5% (inactive). Moreover, the results for the nuclei count in experiment [2] and in experiment [3] were 110% and 129%, respectively. Further, the fluorescence slope in experiment [4] is -0.46 (inactive); in experiment [6], 0.00603 (inactive). In experiment [5], the NADPH fluorescence slope was 1.8e-05 (inactive).

For `Nc1nonc1-c1noc(CCCCCN2C(=O)c3ccccc3C2=O)n1`, the cell count in experiment [1] worked out at 221. The inhibition in experiment [1] is 6.9% (inactive); in experiment [3] it was 9.5% (inactive); in experiment [7] it was -4.73% (inactive); in experiment [8], -15.6% (inactive). The inhibition of aggregation in experiment [2] was -10.5% (inactive). The values for the nuclei count in experiment [2] and in experiment [3] were 91% and 88%, respectively. In addition, the fluorescence slope was -0.522 (inactive) in experiment [4] and 0.00407 (inactive) in experiment [6]. Further, in experiment [5], the NADPH fluorescence slope was -2.2e-05 (inactive).

For the molecule `CCOC(=O)C1CCN(C(=O)c2c(-c3c(Cl)cccc3Cl)noc2C)CC1`, in experiment [1], the cell count was 376. The inhibition in experiment [1] was 1.6% (inactive); in experiment [3], -89.8% (inactive); in experiment [7], 4.89% (inactive); in experiment [8], 12.6% (inactive). Also, in experiment [2], the inhibition of aggregation was 20.9% (inactive). The nuclei count amounted to 94.8% in experiment [2] and 110% in experiment [3]. Further, the fluorescence slope in experiment [4] was -0.557 (inactive); in experiment [6], 0.00598 (inactive). Besides, the NADPH fluorescence slope in experiment [5] was -4.4e-05 (inactive).

Consider `O=C(CCCn1c(=O)c2sccc2n(CC(=O)NCc2ccco2)c1=O)NCc1ccco1`, for which the cell count in experiment [1] was 263. The inhibition was 2.8% (inactive) in experiment [1], -49.2% (inactive) in experiment [3], 13.9% (inactive) in experiment [7] and 15% (inactive) in experiment [8]. Also, in experiment [2], the inhibition of aggregation is -6.2% (inactive). Besides, the nuclei count in experiment [2] amounted to 98.5%; in experiment [3], 117%. In addition, the fluorescence slope in experiment [4] is -0.567 (inactive); in experiment [6], 0.00613 (inactive). Besides, the NADPH fluorescence slope in experiment [5] is -5.7e-05 (inactive).

As to `O=C(CN(c1ccccc1)S(=O)(=O)c1ccccc1)N1CCN(Cc2ccc3c(c2)OCO3)CC1`, the cell count in experiment [1] came to 372. Moreover, the inhibition is 4% (inactive) in experiment [1], -23.4% (inactive) in experiment [3], 13.6% (inactive) in experiment [7] and 21.8% (inactive) in experiment [8]. Moreover, the inhibition of aggregation in experiment [2] is -11.3% (inactive). The values for the nuclei count in experiment [2] and in experiment [3] were 122% and 116%, respectively. Also, the fluorescence slope in experiment [4] was -0.528 (inactive); in experiment [6], 0.00412 (inactive). The NADPH fluorescence slope in experiment [5] is -3.2e-05 (inactive).

Source of the values: PubChem BioAssay.
